Experimental data pooled from the literature.
Each line is one published result; the experiments were not run side by side.
Target: Glycogen synthase kinase-3 beta (GSK3B, Homo sapiens, UniProt P49841)

Structure (SMILES) | assay | setting | quantity | result
COc1c2c(cc3c1OCO3)CC[N+](C)=C2 | enzyme activity, inhibitor, ADP detection | 100 µM | inhibition | 24.8%
Cn1cncc1[C@](O)(COc1ccc(C#N)cc1-c1ccc(OC(F)(F)F)cc1)c1ccc(C#N)cc1 | cell-free assay, competition with immobilised ligand | 1 µM | remaining binding | 93%
C#Cc1n[nH]c2c(-c3cn([C@@H](C)c4ccccn4)c(=O)[nH]c3=O)cc(F)cc12 | enzyme activity, inhibitor | 0.1 µM | inhibition | -0.1%
Cn1cc(-c2cccc(N3CCc4c(sc5c4CC(C)(C)C5)C3=O)c2CO)cc(Nc2ccncn2)c1=O | enzyme activity, inhibitor | 1 µM | inhibition | -5%
O=c1[nH]c2ccccc2n1C1CCN(Cc2ccc(-c3[nH]c4cc5ncnc5cc4nc3-c3ccccc3)cc2)CC1 | enzyme activity | 0.5 µM | remaining activity | 113%
C#Cc1n[nH]c2c(-c3cn([C@@H](C)c4ccccc4)c(=O)[nH]c3=O)cc(F)cc12 | enzyme activity, inhibitor | 0.1 µM | inhibition | -3.5%
COc1ncccc1-c1cnn2ccc(N3CCN(C(=O)OC(C)C)CC3)nc12 | binding, competition with immobilised ligand | 1 µM | remaining binding | 62%
Cc1nn(C)cc1-c1nc2c(N3CCN(Cc4ccc(Cl)cc4)CC3)c(Cl)cnc2[nH]1 | binding, competition with immobilised ligand | 1 µM | remaining binding | 68%
Nc1ncc(-c2nc(N3CCOCC3)nc(N3CCOCC3)n2)c(C(F)F)n1 | binding, competition with immobilised ligand | 10 µM | remaining binding | 74%
COc1cc2c(cc1-c1cc3cc4ccoc4cc3oc1=O)OCO2 | enzyme activity, inhibitor, ADP detection | 100 µM | inhibition | 26.4%
CC(C)(C)c1cc(C=C(C#N)C#N)cc(Br)c1O | enzyme activity, inhibitor | 0.5 µM | remaining activity | 107%
Cn1cc(-c2cc(F)cc(N3CCn4c(cc5c4CCCC5)C3=O)c2CO)cc(Nc2ccc(N3CCN(C4COC4)CC3)cn2)c1=O | enzyme activity, inhibitor | 0.1 µM | inhibition | 5%
O=[N+]([O-])c1ccc([As](=O)(O)O)cc1 | enzyme activity, inhibitor, ADP detection | 100 µM | inhibition | 5.2%
